Assay outcomes deposited in PubChem BioAssay by The Scripps Research Institute Molecular Screening Center.
procasp3 activ – activates human procaspase-3 | P42574 | recombinant procaspase-3 D3A, Ac-DEVD-pNA absorbance 405 nm | activation, % at 8.5 µM | 330,000 tested, 0.11% active | AID 463141;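 active = activation above the mean of all tested compounds plus 3 SD, cut at about 21% in these data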;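 note: 0% = DMSO alone and 100% = DMSO wells spiked with extra 5 µM PC-3 D3A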
Target sequence (P42574 whole entry D9A/D28A/D175A): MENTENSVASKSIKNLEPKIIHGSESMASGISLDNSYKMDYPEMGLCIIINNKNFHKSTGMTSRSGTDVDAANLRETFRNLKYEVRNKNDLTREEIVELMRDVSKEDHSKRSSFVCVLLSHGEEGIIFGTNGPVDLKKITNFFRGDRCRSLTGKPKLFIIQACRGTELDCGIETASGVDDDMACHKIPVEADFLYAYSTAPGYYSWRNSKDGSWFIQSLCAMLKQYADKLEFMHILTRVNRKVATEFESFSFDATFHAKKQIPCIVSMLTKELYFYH
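Assay system: Procaspase-3 D3A mutant, all three cleavage aspartates alanine. Buffer or medium: Zinc-free HEPES saline buffer with Triton X-100. Times: 1 h compound preincubation, 2 h substrate hydrolysis at 25 °C. Measured by: 405 nm absorbance of p-nitroaniline, reads at 0 and 120 min. Read-out basis: percent activation relative to control range. Replicates: singlicate.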
MsrA act – activators of bovine methionine sulfoxide reductase A | purified bovine MsrA, absorbance read-out | activation, % at 10.6 µM | 360,000 tested, 0.3% active; in the data active = activation above about 7.5%;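 note: 0% = vehicle and 100% = reference activator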
MsrA inhibitor – bovine MsrA inhibition. purified bovine MsrA, absorbance read-out. inhibition, % at 15.5 µM. 360,000 tested, 0.75% active. AID 651718;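 note: 0% = vehicle wells with enzyme and 100% = reference inhibitor wells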
procasp7 counter – activates human procaspase-7, counter-screen for procaspase-3 activators | recombinant procaspase-7, Ac-DEVD-pNA absorbance 405 nm; D23A/D198A/D206A triple mutant, cannot self-cleave; scale: DMSO 0, 5 µM enzyme 100 | activation, % at 8.5 µM | AID 463210 | 330,000 tested, 0.093% active | P55210;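 active = percent activation above the screen-wide mean plus 3 SD, cut at about 25% in these data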
Target sequence (P55210 whole entry D23A/D198A/D206A): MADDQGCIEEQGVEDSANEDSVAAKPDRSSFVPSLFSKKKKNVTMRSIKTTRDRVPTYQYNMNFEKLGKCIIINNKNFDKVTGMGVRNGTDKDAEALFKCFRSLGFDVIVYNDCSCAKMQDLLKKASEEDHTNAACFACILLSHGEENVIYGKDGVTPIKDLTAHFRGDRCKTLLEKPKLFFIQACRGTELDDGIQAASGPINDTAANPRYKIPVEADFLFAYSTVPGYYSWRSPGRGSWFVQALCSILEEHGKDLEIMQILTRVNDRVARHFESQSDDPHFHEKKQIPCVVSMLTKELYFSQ
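Assay system: Uncleavable procaspase-7 mutant enzyme; Input: 2 µM procaspase-7 mutant as dispensed; Also added: DEVD-pNA substrate; Medium: Zinc-free HEPES pH 7.4 with 300 mM NaCl, 0.01% Triton X-100; Timing: 1 h compound preincubation, 2 h substrate cleavage, 25 °C; Measured by: Epi-absorbance of released pNA at 405 nm, two timepoints.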
MsrA activ conf – confirmation of bovine methionine sulfoxide reductase A activators | shares compounds with MsrA act | purified bovine MsrA, absorbance read-out | activation, % at 10.6 µM | 1,000 tested, 12% active; in the data active = activation above about 4%;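 note: enzyme coupled to thioredoxin and thioredoxin reductase with NADPH; 0% = vehicle wells and 100% = reference activator wells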
MsrA inh confirm – confirmation of bovine MsrA inhibitors | purified bovine MsrA, absorbance read-out | inhibition, % at 15.5 µM | 2,300 tested, 41% active | shares compounds with MsrA inhibitor | AID 651822;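 note: coupled to thioredoxin reductase with NADPH and selenocystamine and DMSO as substrate; 0% = vehicle only and 100% = full effect of reference inhibitor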
Active calls of the source: *; . = not tested or not shown. Shown are actives, neighbours in structure and some others; about 1.2% of the full set was active somewhere. Cut-off read from the data, not from the text of the source, unless noted: active = inhibition above about 4.5%; inactive = the rest.

SMILES | procasp3 activ | MsrA act | MsrA inhibitor | procasp7 counter | MsrA activ conf | MsrA inh confirm
S=c1ncc2[nH]c(=S)[nH]c2[nH]1 | . | 7.9* | . | . | 6.2* | .
CSc1nnc2c3c4c(sc3c(=O)n(-c3ccccc3)n12)CC(C)(C)OC4 | -0.6 | 24.3* | 1.2 | 1.5 | -3.2 | .
CN1CCCCC(NC(=O)c2ccc(F)cc2)C1=O (stereo not given) | . | . | 0.0 | . | . | .
CC(C)CNc1cccc2c1S(=O)(=O)N[C@@H](C)CO2 | . | . | 0.4 | . | . | .
O=C(Nc1ccccc1F)C1CCCN1S(=O)(=O)c1cccc2nsnc12 (stereo not given) | 6.2 | -3.5 | -0.2 | 0.8 | . | .
CCCCc1c(-c2ccccc2OC)ncn1Cc1ccccc1C | . | . | -0.5 | . | . | .
C#CCN1C(=O)[C@]2(OCCC=C[C@H]2C)c2cc(OC)ccc21 | . | . | 2.6 | . | . | .
CC(=O)OCC(=O)N1CCN(C(=O)C(=O)c2cccc(C(F)(F)F)c2)CC1 | . | . | 0.4 | . | . | .
O=C(O)CCCC[n+]1ccccc1 | . | . | 0.5 | . | . | .
CC(O)CNc1cc(N)c([N+](=O)[O-])cc1[N+](=O)[O-] (stereo not given) | -3.6 | -18.1 | 5.2* | -9.7 | . | 6.2*
Cc1ccc(C(=O)NCC(=O)NCC(=O)OCC(=O)c2ccc(F)cc2)cc1 | -1.0 | -3.6 | 51.6* | -0.3 | . | 0.2
Cc1ccccc1C(=O)c1cccn1CC(=O)NC(C)c1ccccc1 (stereo not given) | 2.8 | -2.1 | 0.0 | 0.8 | . | .
O=C(O)CSc1nnc(Cc2ccccc2)n1Cc1ccccc1 | -1.0 | -4.0 | -0.7 | 7.1 | . | .
CCOc1ccccc1NC(=S)N1CCN(c2cccc(OC)c2)CC1 | 7.8 | 8.5* | 0.3 | 0.3 | -1.1 | .
CN(Cc1ccccc1)C(=O)c1csc([C@@H]2C[C@H](O)[C@@H](CO)O2)n1 | . | 9.3* | -0.2 | . | -0.8 | .
N#Cc1nc(-c2ccccc2F)oc1N1CCCC1 | 0.8 | -1.6 | 1.6 | -8.6 | . | .
COc1cc(OC)c(CN2CCCN(C)CC2)cc1Br | -8.6 | -2.5 | 1.2 | -4.8 | . | .
CC(Oc1ccc2cc(-c3ccccc3)c(=O)oc2c1)C(=O)NCC1CCC(C(=O)O)CC1 (stereo not given) | 6.7 | -10.4 | 6.3* | -2.0 | . | 4.3
COCc1cc(N2CCN(C(=O)OC(C)(C)C)C[C@H]2C)ccc1N1CCN(Cc2ccccc2)[C@H](C)C1 | . | . | -1.0 | . | . | .
O=C1OC(c2ccc(Cl)cc2)=N/C1=C\C=C\c1ccco1 | -6.8 | -0.3 | 4.7* | -4.0 | . | 4.3
COc1ccccc1/C=C/C=N/NC(=O)c1cc(-c2ccco2)[nH]n1 | -4.9 | -5.2 | 2.2 | -3.7 | . | .
Cc1ccc(S(=O)(=O)NC2c3cccc4cccc(c34)C2Sc2nncn2C)cc1 (stereo not given) | 4.4 | 14.9* | 0.2 | 0.3 | -0.5 | .
Cc1c2cnn(CC(=O)NCc3ccccn3)c(=O)c2c(C)n1Cc1ccccc1 | -2.9 | 11.2* | 1.4 | 3.7 | -1.1 | .
c1ccc(-c2cc3c(N4CCOCC4)ncnc3s2)cc1 | -0.3 | 8.0* | 2.3 | 8.5 | -3.1 | .
Cc1cccc(C(=O)Nc2sc3c(c2C(=O)O)CCC3)c1 | 0.8 | -3.0 | 1.6 | -10.8 | . | .
SMILES | procasp3 activ | MsrA act | MsrA inhibitor | procasp7 counter | MsrA activ conf | MsrA inh confirm
CCCCOc1ccccc1C1NC(=O)NC(C)=C1C(=O)OCc1ccco1 (stereo not given) | 7.1 | 8.9* | 0.8 | -4.8 | -0.1 | .
CCCN1C(=O)c2n[nH]c(C)c2C1c1ccc2c(c1)OCO2 (stereo not given) | . | . | 1.0 | . | . | .
CC(C)OC(=O)c1cc(=O)[nH]c2ccccc12 | 2.4 | -2.8 | 1.4 | 0.7 | . | .
COc1ccc(N2C(=O)/C(=C/c3cccnc3)NC2=S)cc1 | -13.5 | 0.9 | 0.3 | -8.9 | . | .
CCOC(=O)Cn1c(=O)c2c(nc3n2CCCCN3c2ccc(OCC)cc2)n(C)c1=O | -5.5 | 8.0* | 1.8 | 7.1 | -0.6 | .
CSc1nc2nccc(-c3ccc(Cl)cc3)n2n1 | -6.2 | -7.0 | -1.0 | -8.3 | . | .
COc1ccc(/C=N/Nc2cc(C)nc(N)n2)cc1 | -1.2 | -1.2 | 4.2 | 7.8 | . | .
COc1ccccc1C(=O)Nc1ccc(NC(=O)c2ccco2)cn1 | 3.9 | -1.1 | 1.4 | 7.3 | . | .
COc1cccc(CNC(=O)[C@H]2CCCN2C(=O)[C@H]2CCCN2C(=O)c2cccs2)c1 | . | . | -0.1 | . | . | .
COC(=O)c1cc2c(c3c4cc(OC)ccc4n(S(C)(=O)=O)c13)C(=O)N(C)C2 | . | . | 0.9 | . | . | .
CC(/C=C/c1ccc2c(c1)OCO2)=N\NC(=O)c1ccccc1 | -3.6 | -5.2 | 3.9 | -1.3 | . | .
c1ccc(-n2cnc3cc(NCc4ccco4)ccc32)cc1 | -0.7 | 9.5* | 0.0 | -3.9 | 1.1 | .
S=c1[nH]c2ccc(Cl)cc2[nH]1 | -13.8 | -2.1 | -0.8 | -4.2 | . | .
CCCCOC(=O)Cn1c(=O)c2c(nc3n2CCCCN3c2ccc(C)cc2)n(C)c1=O | -8.6 | -3.1 | -0.9 | 6.2 | . | .
CC(=O)OCCn1c2nc(=O)[nH]c(=O)c-2nc2cc(C)c(C)cc21 | . | 12.6* | 0.8 | . | 16.0* | .
CCOC(=O)c1ccc(NC(=O)c2cc(F)c(F)cc2Cl)cc1 | -3.3 | 8.7* | 1.4 | -1.2 | 0.6 | .
COc1ccc(C)cc1S(=O)(=O)Nc1cccc(SC)c1 | 6.4 | 8.8* | -0.5 | -6.7 | -1.8 | .
C[n+]1c(-c2ccccc2)cc2c(=Cc3ccc([N+](=O)[O-])cc3)c3ccccc3n21 | . | 19.6* | 10.8* | . | 16.7* | 0.2
N#Cc1cccc(-c2nnc(SCc3ccccc3C#N)o2)c1 | -2.1 | 14.3* | -0.2 | -6.9 | 2.1 | .
CN1c2ccccc2C(O)=C(C(=O)Nc2ccccc2)S1(=O)=O | -0.1 | -3.4 | 1.6 | -1.6 | . | .
Nc1ccc(-c2nc3ccc(N)cc3o2)cc1 | -2.7 | -2.0 | 4.8* | -7.5 | . | 5.4*
COCCNC(=O)/C(C#N)=C\c1ccc(CNS(=O)(=O)c2ccc(C)cc2)o1 | 0.6 | -3.3 | 4.1 | 16.9 | . | .
CCC(=O)Nc1nc(CC(=O)Nc2ccccc2)cs1 | 3.9 | 9.4* | 0.0 | -7.7 | 0.4 | .
CC1(C)Cc2cccc(Oc3ccc(S(=O)(=O)N4CCCCC4)cn3)c2O1 | 6.4 | 7.7* | 0.9 | 8.2 | -0.5 | .
COc1ccc(-c2csc3nc(C)n(-n4cccc4)c(=O)c23)cc1 | 6.8 | -2.4 | 8.6* | 2.8 | . | 3.5
CCCN1C(=O)N(C)C(N(O)C(=O)NC)C1(C)C (stereo not given) | -10.1 | 14.4* | 0.7 | 3.0 | 0.5 | .
